Assay results taken from BindingDB's records for doi:10.1021/jm020875j (Boehringer Ingelheim Pharma, 2002).

Biological target: Sodium channel protein type 1/2/3 subunit alpha (Rattus norvegicus, UniProt P04774+P04775+P08104)
Experiment: Displacement of [3H]BTX from sodium channel of rat cerebral cortex synaptosomes
In short: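 Synaptosomal membranes from rat cerebral cortex incubated 1 h at 37 °C with 1 nmol/L [3H]BTX-B in choline Cl/HEPES-Tris buffer pH 7.4 containing glucose, KCl and MgSO4, plus scorpion venom. Nonspecific binding defined with 100 μmol/L aconitine. Stopped by vacuum filtration through glass fiber and two buffer washes.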

Going from `C[C@H](CN1CCC2(C)c3ccc(O)cc3C[C@@H]1C2(C)C)Oc1ccccc1` to `C[C@@H](CN1CCC2(C)c3ccc(O)cc3C[C@H]1C2(C)C)Oc1ccccc1`, the Ki rises from 662 nM to 1530 nM (2.3-fold).

Compared with `C[C@@H](CN1CCC2(C)c3ccc(O)cc3C[C@H]1C2(C)C)OCc1ccccc1`, `C[C@H](CN1CCC2(C)c3ccc(O)cc3C[C@@H]1C2(C)C)OCc1ccccc1` is 4.9-fold lower in Ki: 1870 nM for the first, 382 nM for the second.

First: COC(C)CN1CCC2(C)c3c(O)cccc3C[C@@H]1C2(C)C (some centres undefined)
Second: CO[C@H](C)CN1CCC2(C)c3cccc(O)c3C[C@@H]1C2(C)C
The Ki of the first is 2.7-fold higher: 8990 nM for the first, 3310 nM for the second. The second binds more tightly here.

Going from `CC1[C@H]2Cc3c(O)cccc3C1(C)CCN2C[C@@H](C)OCc1ccccc1` (some centres undefined) to `CC1[C@H]2Cc3c(O)cccc3C1(C)CCN2C[C@H](C)OCc1ccccc1` (some centres undefined), the Ki falls from 153 nM to 54 nM (2.8-fold). The second binds more tightly here.

`CC12CCN(CCc3ccccc3)[C@@H](Cc3cc(O)ccc31)C2(C)C` and `CC12CCN(CCc3ccccc3)[C@H](Cc3cc(O)ccc31)C2(C)C` are within 1.5-fold of each other in Ki: 1290 nM for the first, 1060 nM for the second.

First: COC(C)CN1CCC2(C)c3ccc(O)cc3C[C@@H]1C2(C)C (some centres undefined)
Second: COC(C)CN1CCC2(C)c3cc(O)ccc3C[C@@H]1C2(C)C (some centres undefined)
The Ki of the first is higher: > 10000 nM for the first, 6010 nM for the second. The second binds more tightly here.

First: CO[C@@H](C)CN1CCC2(C)c3ccccc3C[C@@H]1C2(C)C
Second: CO[C@H](C)CN1CCC2(C)c3cccc(O)c3C[C@H]1C2(C)C
The Ki of the first is 2.1-fold lower: 4700 nM for the first, 10000 nM for the second.

`C[C@@H](CN1CCC2(C)c3cccc(O)c3C[C@@H]1C2(C)C)OCC1CCCCC1` and `C[C@H](CN1CCC2(C)c3cccc(O)c3C[C@@H]1C2(C)C)OCC1CCCCC1` are within 1.5-fold of each other in Ki: 208 nM for the first, 241 nM for the second.

`Cc1ccc(-c2nc(C)c(CN3CCN(C(c4ccccc4)c4ccccc4)CC3)[nH]2)cc1` [Lifarizine] and `CN(c1nc2ccccc2s1)C1CCN(C[C@H](O)COc2ccc(F)c(F)c2)CC1` are within 1.5-fold of each other in Ki: 259 nM for the first, 203 nM for the second.

First: C[C@H](CN1CCC2(C)c3ccc(O)cc3C[C@H]1C2(C)C)Oc1ccccc1
Second: C[C@@H](CN1CCC2(C)c3ccc(O)cc3C[C@@H]1C2(C)C)Oc1ccccc1
The Ki of the first is 5.8-fold higher: 864 nM for the first, 149 nM for the second. The second binds more tightly here.

First: COc1ccc2c(c1)[C@]13CCCC[C@@H]1[C@H](C2)N(C)CC3 [DEXTROMETHORPHAN]
Second: CO[C@@H](C)CN1CCC2(C)c3cccc(O)c3C[C@@H]1C2(C)C
The Ki of the first is 6.1-fold higher: 4800 nM for the first, 783 nM for the second.

Compared with `CC(CN1CCC2(C)C[C@@H]1Cc1c(O)cccc12)OCc1ccccc1` (some centres undefined), `C[C@@H](CN1CCC2(C)c3cccc(O)c3C[C@H]1C2(C)C)OCc1ccccc1` is 28-fold higher in Ki: 47 nM for the first, 1330 nM for the second. The first binds more tightly here.

First: C[C@@H](CN1CCC2(C)c3ccc(O)cc3C[C@@H]1C2(C)C)OCc1ccccc1
Second: C[C@H](CN1CCC2(C)c3ccc(O)cc3C[C@H]1C2(C)C)OCc1ccccc1
The Ki of the first is 3.9-fold lower: 312 nM for the first, 1230 nM for the second.

Going from `C[C@H](CN1CCC2(C)c3cccc(O)c3C[C@H]1C2(C)C)OCc1ccccc1` to `CO[C@@H](C)CN1CCC2(C)c3cccc(O)c3C[C@H]1C2(C)C`, the Ki rises from 1490 nM to 10000 nM (6.7-fold).

With `Cc1cccc(C)c1OC[C@@H](C)N` the Ki was 22700 nM.
